According to ChEMBL document CHEMBL1147117, “Novel synthetic antimicrobial peptides against Streptococcus mutans” (2007):
Where a SMILES comes first, the peptide text is derived from it.

Assays:
Assay type in all cases: functional
Streptococcus mutans [1] = assay: Antibacterial activity against Streptococcus mutans after 16 to 20 hrs
How it was run: (§1)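 Broth microdilution in TH broth or Veillonella medium. Overnight cultures grown to OD600 0.75 to 0.8 were diluted to 1 x 10^5 CFU/ml. Peptide was serially diluted 1:2 from 500 or 512 µg/ml down to 1.95 or 2 µg/ml, with a methanol solvent control. Incubation was 16 to 20 h at 37°C, anaerobic, without shaking. MIC was read visually as the last clear well. Run in triplicate.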

Lacticaseibacillus casei = assay: Antibacterial activity against Lactobacillus casei ATCC 4646 after 16 to 20 hrs; how it was run: as §1
Veillonella atypica = assay: Antibacterial activity against Veillonella atypica PK1910 after 16 to 20 hrs; how it was run: as §1
Streptococcus mitis = assay: Antibacterial activity against Streptococcus mitis ATCC 903 after 16 to 20 hrs; how it was run: as §1
Streptococcus gordonii = assay: Antibacterial activity against Streptococcus gordonii Challis DL1 after 16 to 20 hrs; how it was run: as §1
Streptococcus sanguinis = assay: Antibacterial activity against Streptococcus sanguinis NY101 after 16 to 20 hrs; how it was run: as §1
Streptococcus mutans [2] = assay: Bactericidal activity against Streptococcus mutans UA159 assessed as time required to kill 3 log10 of recoverable CFU/ml at 25 ug/ml relative to untreated control
How it was run: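 Time-kill assay. Overnight UA159 cultures were diluted in medium to 0.5 x 10^6 to 1 x 10^6 CFU/ml and exposed to 25 µg/ml peptide. At each time point a 10-µl aliquot was diluted 1:50 into growth medium and plated on TH agar; whole 1-ml samples were plated when survivors were below 3,000 CFU/ml. TC is the time for survivors to fall 3 log10 below untreated CFU/ml. Repeated 3 to 5 times.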

Row | Molecule | MIC (Streptococcus mutans [1]) | also measured
1 | H-VKQLLKIFNRF-NH2 | 32 µg/mL | 
2 | H-RWRRLLKKLHHLLH-NH2 | 8 µg/mL | MIC (Lacticaseibacillus casei): 16 µg/mL; MIC (Veillonella atypica): 4 µg/mL; MIC (Streptococcus mitis): 32 µg/mL; MIC (Streptococcus gordonii): 16 µg/mL; MIC (Streptococcus sanguinis): 16 µg/mL
3 | H-RWRWRWFGGGRWRWRWF-NH2 | 16 µg/mL | Time (Streptococcus mutans [2]): 90 min
4 | H-LKRFLKWFKRF-NH2 | 8 µg/mL | MIC (Lacticaseibacillus casei): 16 µg/mL; MIC (Veillonella atypica): 32 µg/mL; MIC (Streptococcus mitis): 64 µg/mL; MIC (Streptococcus gordonii): 32 µg/mL; MIC (Streptococcus sanguinis): 16 µg/mL
5 | H-VKTLLHIFQRF-NH2 | 31.2 µg/mL | 
6 | H-AQAAHQAAHAAHQF-NH2 | > 125 µg/mL | 
7 | H-KLKKLLKRWRRWWR-OH | 8 µg/mL | 
8 | H-LQLLKQLLKLLKQF-NH2 | 8 µg/mL | 
9 | H-FKTFLQWLHRF-NH2 | 16 µg/mL | 
10 | H-KLLQTFKQIFR-OH | > 250 µg/mL | 
11 | H-RILKELKNLFK-OH | > 250 µg/mL | 
12 | H-FKKFWKWFRRFGGGRWRWRWF-NH2 | 4 µg/mL | MIC (Lacticaseibacillus casei): 8 µg/mL; MIC (Veillonella atypica): 8 µg/mL; MIC (Streptococcus mitis): 64 µg/mL; MIC (Streptococcus gordonii): 32 µg/mL; MIC (Streptococcus sanguinis): 16 µg/mL
13 | H-FHYFWHWFHRF-NH2 | 125 µg/mL | 
14 | H-LYHFLHWFQRF-NH2 | 125 µg/mL | 
15 | H-RWRWRWF-NH2 | 125 µg/mL | Time (Streptococcus mutans [2]): 220 min; MIC (Lacticaseibacillus casei): 32 µg/mL; MIC (Veillonella atypica): 64 µg/mL; MIC (Streptococcus mitis): 32 µg/mL; MIC (Streptococcus gordonii): 32 µg/mL; MIC (Streptococcus sanguinis): 32 µg/mL
16 | H-RWRRLLKKLHHLLHGGGIKQLLHFFQRF-NH2 | 16 µg/mL | 
17 | Cl.N=C(N)NCCC[C@H](NC(=O)[C@H](CCCNC(=N)N)NC(=O)[C@@H](N)CCCNC(=N)N)C(=O)N[C@@H](CCCCN)C(=O)N[C@@H](Cc1c[nH]c2ccccc12)C(=O)N[C@@H](Cc1c[nH]c2ccccc12)C(=O)N[C@@H](CCCCN)C(=O)O (H-RRRKWWK-OH) | 125 µg/mL | 
18 | H-KLKKLLKHLHHLLH-NH2 | 8 µg/mL | 
19 | H-KLAQKVKRVLR-OH | > 125 µg/mL | 
20 | H-RRRWWWFRRRWWWF-NH2 | 16 µg/mL | Time (Streptococcus mutans [2]): 60 min
21 | H-FKTFLKWLHRF-NH2 | 24 µg/mL | 
22 | H-RWRWRWFPSGSPRWRWRWF-NH2 | 32 µg/mL | Time (Streptococcus mutans [2]): 270 min
23 | H-RWRWRWFASASARWRWRWF-NH2 | 16 µg/mL | Time (Streptococcus mutans [2]): 45 min
24 | H-RRWWRRK-OH | 125 µg/mL | 
25 | H-RRRFWWR-OH | 31.2 µg/mL | 

Row | Molecule | MIC (Streptococcus mutans [1]) | also measured
26 | H-LKQFVKFIHRF-NH2 | 24 µg/mL | 
27 | H-RRRRWWW-OH | 16 µg/mL | 
28 | H-RRRWWWF-NH2 | 4 µg/mL | Time (Streptococcus mutans [2]): 220 min; MIC (Lacticaseibacillus casei): 16 µg/mL; MIC (Veillonella atypica): 64 µg/mL; MIC (Streptococcus mitis): 32 µg/mL; MIC (Streptococcus gordonii): 32 µg/mL; MIC (Streptococcus sanguinis): 16 µg/mL
29 | H-RWRWRWFGGGLKRFLKWFKRF-NH2 | 8 µg/mL | MIC (Lacticaseibacillus casei): 8 µg/mL; MIC (Veillonella atypica): 16 µg/mL; MIC (Streptococcus mitis): 64 µg/mL; MIC (Streptococcus gordonii): 32 µg/mL; MIC (Streptococcus sanguinis): 16 µg/mL
30 | H-FKKFWKWFRRF-NH2 | 8 µg/mL | MIC (Lacticaseibacillus casei): 32 µg/mL; MIC (Veillonella atypica): 16 µg/mL; MIC (Streptococcus mitis): 32 µg/mL; MIC (Streptococcus gordonii): 32 µg/mL; MIC (Streptococcus sanguinis): 32 µg/mL
31 | H-TILQSLKNIFK-OH | > 125 µg/mL | 
32 | H-RVLQEIKQILK-OH | > 250 µg/mL | 
33 | H-RRRWWWR-OH | 32 µg/mL | 
34 | H-KLKKLLKKLKKLLK-OH | 8 µg/mL | 
35 | H-IKQLLHFFQRF-NH2 | 24 µg/mL | MIC (Lacticaseibacillus casei): 32 µg/mL; MIC (Veillonella atypica): 64 µg/mL; MIC (Streptococcus mitis): 64 µg/mL; MIC (Streptococcus gordonii): 32 µg/mL; MIC (Streptococcus sanguinis): 64 µg/mL
36 | H-VKNLAELVHRF-NH2 | > 250 µg/mL | 
37 | H-AQAAKQAAKAAKQF-NH2 | > 125 µg/mL | 
38 | H-LKRFLKWFKRFGGGRWRWRWF-NH2 | 4 µg/mL | MIC (Lacticaseibacillus casei): 16 µg/mL; MIC (Veillonella atypica): 8 µg/mL; MIC (Streptococcus mitis): 64 µg/mL; MIC (Streptococcus gordonii): 64 µg/mL; MIC (Streptococcus sanguinis): 16 µg/mL
39 | H-YLLTEFQHLFK-OH | > 125 µg/mL | 
40 | H-RRRWWWFPSGSPRRRWWWF-NH2 | 32 µg/mL | Time (Streptococcus mutans [2]): 420 min
41 | H-KLAENVKEILR-NH2 | > 250 µg/mL | 
42 | H-RWRKRWK-OH | 125 µg/mL | 
43 | H-RWRRLLKKLHHLLHGGGFKKFWKWFRRF-NH2 | 4 µg/mL | MIC (Lacticaseibacillus casei): 8 µg/mL; MIC (Veillonella atypica): 8 µg/mL; MIC (Streptococcus mitis): 32 µg/mL; MIC (Streptococcus gordonii): 16 µg/mL; MIC (Streptococcus sanguinis): 16 µg/mL
44 | H-LKLLKKLLKLLKKF-NH2 | 8 µg/mL | 
45 | H-RRRKWWK-OH | 250 µg/mL | 
46 | H-RWRWRWR-OH | 32 µg/mL | 
47 | H-KLLQTFNQIFR-OH | > 125 µg/mL | 
48 | H-VKKLAKLVRRF-NH2 | 16 µg/mL | 
49 | H-ATHLLHALQRF-NH2 | > 250 µg/mL | 
50 | H-RVLNQVKQILK-OH | > 125 µg/mL | 

Row | Molecule | MIC (Streptococcus mutans [1]) | also measured
51 | H-RALKRIKHVLK-OH | > 125 µg/mL | 
52 | H-RWRWRWK-OH | 32 µg/mL | 
53 | H-IKTLLHFFQRF-NH2 | 32 µg/mL | 
54 | H-YLFQTWQHLFR-OH | > 125 µg/mL | 
55 | H-RWRWRWFRWRWRWF-NH2 | 16 µg/mL | Time (Streptococcus mutans [2]): 50 min
56 | H-RRWKRRK-OH | 500 µg/mL | 
57 | H-KLVEQLKEIFR-OH | > 250 µg/mL | 
58 | H-RRRWWWFASASARRRWWWF-NH2 | 32 µg/mL | Time (Streptococcus mutans [2]): 480 min
59 | H-IKQLLHFFQRFGGGRWRRLLKKLHHLLH-NH2 | 16 µg/mL | 
60 | H-RWRWRWFGGGFKKFWKWFRRF-NH2 | 4 µg/mL | MIC (Lacticaseibacillus casei): 8 µg/mL; MIC (Veillonella atypica): 8 µg/mL; MIC (Streptococcus mitis): 64 µg/mL; MIC (Streptococcus gordonii): 16 µg/mL; MIC (Streptococcus sanguinis): 8 µg/mL
61 | H-RWRWRWFGGGIKQLLHFFQWRF-NH2 | 8 µg/mL | 
62 | H-KLVQQLKNIFR-OH | > 125 µg/mL | 
63 | H-LKQFVHFIHRF-NH2 | 32 µg/mL | 
64 | H-RRWWRRW-OH | 16 µg/mL | 
65 | H-RWRRWWRHFHHFFH-NH2 | 8 µg/mL | 
66 | H-FKKFWKWFRRFGGGRWRRLLKKLHHLLH-NH2 | 16 µg/mL | 
67 | H-RRRRWWK-OH | 125 µg/mL | 
68 | H-IKQLLHFFQRFGGGRWRWRWF-NH2 | 4 µg/mL | MIC (Lacticaseibacillus casei): 16 µg/mL; MIC (Veillonella atypica): 8 µg/mL; MIC (Streptococcus mitis): 64 µg/mL; MIC (Streptococcus gordonii): 32 µg/mL; MIC (Streptococcus sanguinis): 16 µg/mL
69 | H-RALHEAKEALK-OH | > 250 µg/mL | 
70 | H-KLFKRWKHLFR-OH | 31.2 µg/mL | 
71 | H-RRWWRRF-NH2 | 4 µg/mL | 
72 | H-RRRWWWK-OH | 31.2 µg/mL | 
73 | H-RLLKRFKHLFK-OH | 31.2 µg/mL | 
74 | H-AKRLLKVLKRF-NH2 | 16 µg/mL | 
75 | H-RRRWWWFGGGRRRWWWF-NH2 | 16 µg/mL | Time (Streptococcus mutans [2]): 270 min
